Assay results as given in ChEMBL document CHEMBL3627719, “Discovery of bis-aryl urea derivatives as potent and selective Limk inhibitors: Exploring Limk1 activity and Limk1/ROCK2 selectivity through a combined computational study” (Bioorg Med Chem, 2015).

Tests used:
LIM domain kinase 1 = LIM domain kinase 1 (Homo sapiens, UniProt P53667); assay: Inhibition of LIMK1 (unknown origin) using 1 uM cofilin as substrate
How it was run: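 IC50 was determined in 10-dose mode using a 3-fold serial dilution series. Reactions contained ATP, cofilin as substrate, and Limk1 enzyme at 50 nM.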

[1] = molecular target: Rho-associated protein kinase 2 (Homo sapiens, UniProt O75116); assay: Inhibition of ROCK2 (unknown origin) after 4 hrs using 1 uM STK2 as substrate
Chain of Rho-associated protein kinase 2 (O75116 whole entry): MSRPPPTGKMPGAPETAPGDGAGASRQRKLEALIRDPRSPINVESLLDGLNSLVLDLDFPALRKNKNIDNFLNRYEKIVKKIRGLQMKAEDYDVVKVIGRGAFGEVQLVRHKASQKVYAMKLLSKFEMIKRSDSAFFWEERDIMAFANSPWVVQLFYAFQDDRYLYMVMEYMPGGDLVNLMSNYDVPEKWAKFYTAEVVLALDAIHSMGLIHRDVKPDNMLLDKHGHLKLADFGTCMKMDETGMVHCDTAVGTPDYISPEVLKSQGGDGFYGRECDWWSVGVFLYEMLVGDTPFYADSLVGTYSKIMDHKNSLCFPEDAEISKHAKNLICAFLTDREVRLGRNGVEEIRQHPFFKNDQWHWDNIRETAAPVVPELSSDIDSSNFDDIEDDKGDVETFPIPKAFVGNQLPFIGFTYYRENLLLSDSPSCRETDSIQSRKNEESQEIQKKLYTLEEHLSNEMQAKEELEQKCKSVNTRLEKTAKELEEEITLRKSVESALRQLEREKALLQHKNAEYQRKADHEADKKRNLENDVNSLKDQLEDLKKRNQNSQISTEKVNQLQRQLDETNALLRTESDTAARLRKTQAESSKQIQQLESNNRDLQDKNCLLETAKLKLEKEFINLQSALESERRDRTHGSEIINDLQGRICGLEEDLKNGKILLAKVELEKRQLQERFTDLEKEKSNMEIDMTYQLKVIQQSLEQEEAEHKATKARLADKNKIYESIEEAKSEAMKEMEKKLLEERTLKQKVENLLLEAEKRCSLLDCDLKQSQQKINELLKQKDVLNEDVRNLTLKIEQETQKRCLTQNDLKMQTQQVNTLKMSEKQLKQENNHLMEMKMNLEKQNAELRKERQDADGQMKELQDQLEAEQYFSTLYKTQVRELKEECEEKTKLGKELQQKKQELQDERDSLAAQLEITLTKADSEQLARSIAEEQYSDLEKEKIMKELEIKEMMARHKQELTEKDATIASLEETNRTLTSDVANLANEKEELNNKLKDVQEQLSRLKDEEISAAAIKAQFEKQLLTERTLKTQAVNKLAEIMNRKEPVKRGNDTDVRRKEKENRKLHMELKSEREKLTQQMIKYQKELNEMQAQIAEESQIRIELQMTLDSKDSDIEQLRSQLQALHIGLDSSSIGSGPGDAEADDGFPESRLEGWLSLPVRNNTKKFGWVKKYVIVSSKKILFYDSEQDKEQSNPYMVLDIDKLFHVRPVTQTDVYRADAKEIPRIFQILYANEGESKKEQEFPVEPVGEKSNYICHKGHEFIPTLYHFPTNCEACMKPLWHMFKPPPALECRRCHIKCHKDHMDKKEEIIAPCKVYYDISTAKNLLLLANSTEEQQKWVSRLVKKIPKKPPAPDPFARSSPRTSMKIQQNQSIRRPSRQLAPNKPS
How it was run: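 HTRF kinase assay using STK2 substrate plus ATP in STK-buffer, with test compound pin-dispensed. Reaction ran 4 h at rt and was stopped with antibody and 62.5 nM streptavidin-XL in detection buffer. After a further 1 h at rt, plates were read in HTRF mode.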

Chain of LIM domain kinase 1 (P53667 whole entry, the tested form may be a part): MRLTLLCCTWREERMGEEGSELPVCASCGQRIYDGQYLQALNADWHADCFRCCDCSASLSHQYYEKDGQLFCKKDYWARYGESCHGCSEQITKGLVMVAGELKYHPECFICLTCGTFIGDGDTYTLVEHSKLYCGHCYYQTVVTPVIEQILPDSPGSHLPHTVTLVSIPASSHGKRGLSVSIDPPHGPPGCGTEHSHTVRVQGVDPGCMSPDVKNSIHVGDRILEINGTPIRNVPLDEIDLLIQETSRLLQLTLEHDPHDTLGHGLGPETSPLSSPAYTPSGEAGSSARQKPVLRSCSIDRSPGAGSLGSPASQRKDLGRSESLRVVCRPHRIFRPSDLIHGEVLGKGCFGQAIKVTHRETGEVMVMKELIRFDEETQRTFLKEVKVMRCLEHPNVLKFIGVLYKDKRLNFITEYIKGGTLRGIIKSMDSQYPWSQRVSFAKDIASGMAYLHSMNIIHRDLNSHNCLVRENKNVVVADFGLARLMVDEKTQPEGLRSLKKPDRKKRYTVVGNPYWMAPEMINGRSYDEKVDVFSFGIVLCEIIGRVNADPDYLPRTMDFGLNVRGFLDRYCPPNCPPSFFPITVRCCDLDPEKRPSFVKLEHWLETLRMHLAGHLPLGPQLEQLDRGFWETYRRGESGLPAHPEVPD

## COc1ccc(NC(=O)Nc2ccc(-c3ncnc4[nH]cc(C)c34)cc2F)cc1
LIM domain kinase 1
  IC50: 0.01 µM
[1]
  IC50: > 20 µM

## Cc1ccc(NC(=O)Nc2ccc(-c3ncnc4[nH]cc(C)c34)cc2F)cn1
LIM domain kinase 1
  IC50: 0.011 µM
[1]
  IC50: 2.11 µM

## Cc1cc(NC(=O)Nc2ccc(-c3ncnc4[nH]cc(C)c34)cc2F)ccn1
LIM domain kinase 1
  IC50: 0.019 µM
[1]
  IC50: 2.01 µM

## Cc1c[nH]c2ncnc(-c3ccc(NC(=O)Nc4cncnc4)c(F)c3)c12
LIM domain kinase 1
  IC50: 0.055 µM
[1]
  IC50: 1.02 µM

## Cc1c[nH]c2ncnc(-c3ccc(NC(=O)N(CCO)c4ccccc4)c(F)c3)c12
LIM domain kinase 1
  IC50: 0.085 µM
[1]
  IC50: 4.51 µM
